Assay results pooled from the literature.
Lines come from different studies, so protocols differ.
Target: Serine/threonine-protein kinase Nek2 (NEK2, Homo sapiens, UniProt P51955)

| Structure (SMILES) | effect on | mode | technique | concentration | endpoint | value |
| --- | --- | --- | --- | --- | --- | --- |
| Cc1ccc(Nc2nccc(N(C)c3ccc4c(C)n(C)nc4c3)n2)cc1S(N)(=O)=O | enzyme activity | inhibitor | – | 0.3 µM | inhibition | 2% |
| CCN1CCC2(CC1)NC(=O)c1c(c3ccc(Cl)c(Cl)c3n1C)C2C#N (racemic) | thermal stability | – | DSF | 10 µM | ΔTm | 0 °C |
| CNC(=O)c1cc(Oc2ccc(NC(=O)Nc3ccc(Cl)c(C(F)(F)F)c3)cc2)ccn1 | enzyme activity | inhibitor | – | 10 µM | inhibition | -16% |
| CC(C)CC(=O)N1CCc2nc(-c3ccc(Br)cc3)nc(N(C)Cc3ccccc3)c2C1 | cell-free assay | – | competition with immobilised ligand | 0.1 µM | remaining binding | 100% |
| Cn1c2c(c3ccc(Cl)c(Cl)c31)C(C#N)C1(CCOCC1)NC2=O (centres unmarked) | thermal stability | – | DSF | 10 µM | ΔTm | -0.2 °C |
| COc1cc2ncnc(Nc3ccc(F)c(Cl)c3)c2cc1OCCCN1CCOCC1 | cell-free assay | – | – | 0.5 µM | remaining signal | 98.4% |
| COc1cc(Nc2cnc(C#N)c(O[C@H](C)CN(C)C)n2)ncc1-c1cnn(C)c1 | enzyme activity | inhibitor | radiometric | 1 µM | remaining activity | 58% |
| CN(C)C1CCN(CC#Cc2nn(C3CCCC3)c3nc(NCc4ccccc4)ncc23)C1 (centres unmarked) | enzyme activity | inhibitor | FRET | 1 µM | inhibition | 4% |
| CSc1nc(C)c(-c2ccnc(Nc3ccc(N4CCOCC4)cc3)c2)[nH]1 | enzyme activity | inhibitor | – | 10 µM | inhibition | 20% |
| CC(C)(C)c1nc2c(s1)c1nc(N)ncc1c1ccc(NS(=O)(=O)c3c(F)cccc3F)c(F)c12 | enzyme activity | inhibitor | radiometric | 1 µM | remaining activity | 103% |
| C=CC(=O)Nc1cc(Nc2nccc(Nc3cc(Cl)c(F)cc3C(C)(C)O)n2)c(OC)cc1N1CC[C@@H](N(C)C)C1 | enzyme activity | inhibitor | – | 1 µM | inhibition | 5% |
| CN(C(=O)c1ccccc1)c1cc(N(C)c2ccc3c(c2)CCc2ccc(C(=O)NCCN4CCOCC4)cc2C3=O)ccc1F | cell-free assay | – | competition with immobilised ligand | 1 µM | remaining binding | 96% |
| Nc1ncnc2occ(-c3ccc(NC(=O)Nc4cc(C(F)(F)F)ccc4F)cc3)c12 | cell-free assay | inhibitor | – | 20 µM | remaining signal | 2.1% |
| FC(F)(F)Oc1cccc(-c2cnc3ccc(-c4ccncc4)nn23)c1 | enzyme activity | inhibitor | radiometric | 1 µM | activity vs control | 91% |
| CC(C)c1ccc(NC(=O)c2cccs2)c(-c2nc3ccccc3[nH]c2=O)c1 | enzyme activity | inhibitor | – | 1 µM | activity vs control | 93% |
| COc1ccc2c(c1)O[C@H](c1ccc(OC)c(OC)c1)C[C@@H]2NC(=O)C1(c2ccc3c(c2)OC(F)(F)O3)CC1 | cell-free assay | – | competition with immobilised ligand | 1 µM | remaining binding | 100% |
| COc1cc2ncnc(Nc3ccc(Oc4ccccc4)cc3C)c2cc1OC | enzyme activity | inhibitor | – | 1 µM | inhibition | 1% |
| CN(c1ncccc1CNc1nc(Nc2ccc3c(c2)CC(=O)N3)ncc1C(F)(F)F)S(C)(=O)=O | enzyme activity | inhibitor | – | 1 µM | inhibition | 4.1% |
| CN1CCC2(CC1)NC(=O)c1c(c3ccc(Cl)c(Cl)c3n1C)C2C#N (racemic) | thermal stability | – | DSF | 10 µM | ΔTm | 0.1 °C |

| Structure (SMILES) | effect on | mode | technique | concentration | endpoint | value |
| --- | --- | --- | --- | --- | --- | --- |
| CC/C(=N\NC(=O)NCc1cccc(O)c1)c1ccc(O)c(C)c1O | enzyme activity | inhibitor | – | 0.1 µM | inhibition | -2.4% |
| FC(F)(F)c1ccc2c(c1)nc(-c1cccnc1)n2C1CC1 | cell-free assay | – | competition with immobilised ligand | 1 µM | remaining binding | 100% |
| CNCc1ccc(-c2cc(-c3nc(-c4ccc(S(=O)(=O)C(C)C)cc4)cnc3N)on2)cc1 | enzyme activity | inhibitor | – | 0.4 µM | inhibition | 0% |
| O=C1NC(=O)c2cc(Nc3ccc(F)cc3)c(Nc3ccc(F)cc3)cc21 | cell-free assay | – | – | 0.5 µM | remaining signal | 96.3% |
| COc1cc(/C=C/C(=O)CC(=O)/C=C/c2ccc(O)c(OC)c2)ccc1O | enzyme activity | inhibitor | – | 1 µM | activity vs control | 99% |
| Cc1ccc(NC(=O)c2ccc(CN3CCN(C)CC3)cc2)cc1Nc1nc(-c2cccnc2)cs1 | cell-free assay | – | – | 0.5 µM | remaining signal | 96.7% |
| Cc1c(NC(=O)c2cc(C(N)=O)nc3cc(F)ccc23)c(C(F)(F)F)nn1Cc1ccc(C(C)(C)C)cc1 | cell-free assay | – | competition with immobilised ligand | 1 µM | remaining binding | 100% |
| CCCOc1ccc(OC)c(F)c1C(=O)c1ccc(C(=O)N[C@@H]2CNC[C@H]2NC(=O)c2ccc3[nH]ncc3c2)cc1 | enzyme activity | inhibitor | – | 10 µM | remaining activity | 66% |
| CNC(=O)c1ccc(Nc2ncc(C(F)(F)F)c(NCc3nccnc3N(C)S(C)(=O)=O)n2)cc1 | cell-free assay | – | competition with immobilised ligand | 0.1 µM | remaining binding | 75% |
| CCN(CC)CCNC(=O)c1c(C)[nH]c(/C=C2\C(=O)Nc3ccc(F)cc32)c1C | enzyme activity | inhibitor | – | 0.3 µM | inhibition | 9% |
| O=C(Nc1cnn(-c2csc(C(=O)NC3COC3)c2)c1)Nc1c(F)cccc1Cl | enzyme activity | inhibitor | – | 5 µM | remaining activity | 96.2% |
| Cc1ccc(C(=O)Nc2ccc(CN3CCN(C)CC3)c(C(F)(F)F)c2)cc1C#Cc1cnc2cccnn12 | enzyme activity | inhibitor | – | 23.5 nM | remaining activity | 92% |
| Cn1c2c(c3ccc(Cl)c(Cl)c31)C(C#N)C(C)(C)NC2=O (centres unmarked) | thermal stability | – | DSF | 10 µM | ΔTm | -0.9 °C |
| CC(C)(O)[C@H]1CC[C@H](Nc2ccc3ncc(-c4cccc(C(F)(F)F)c4)n3n2)CC1 | enzyme activity | inhibitor | – | 1 µM | remaining activity | 100% |
| CCCS(=O)(=O)Nc1ccc(F)c(C(=O)c2c[nH]c3ncc(-c4ccc(Cl)cc4)cc23)c1F | enzyme activity | inhibitor | – | 1 µM | inhibition | < 20% |
| CS(=O)(=O)NCC[C@H](NC(=O)c1cncc2c1cnn2-c1ccc(F)cc1)c1ccnc(S(C)(=O)=O)c1 | cell-free assay | – | competition with immobilised ligand | 1 µM | remaining binding | 97% |
| FC(F)c1nc2ccccc2n1-c1nc(N2CCOCC2)nc(N2CCOCC2)n1 | enzyme activity | inhibitor | – | 10 µM | remaining activity | 106% |
| Nc1cnc(N2CCc3cc(S(=O)(=O)Nc4c(F)cc(Cl)cc4F)cc(N4CCCC4=O)c32)nc1 | cell-free assay | – | competition with immobilised ligand | 1 µM | remaining binding | 89% |
| CC(C)(C)C(=O)c1sc(NC2CCCCC2)nc1N | enzyme activity | inhibitor | – | 10 µM | remaining activity | 93% |
